# Bioassay records from PubChem.
# RORA inh: blocks the human nuclear receptor RORA; P35398; CHO-K1 Gal4-RORA LBD luciferase reporter, luminescence; inhibition, % at 10 µM; 65,000 compounds, 0.43% hits; AID 561;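 active = inhibition above the mean of all tested compounds plus 3 SD, cut at about 52% in these data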
# Target sequence (P35398 whole entry, looked up, the tested form may be a part): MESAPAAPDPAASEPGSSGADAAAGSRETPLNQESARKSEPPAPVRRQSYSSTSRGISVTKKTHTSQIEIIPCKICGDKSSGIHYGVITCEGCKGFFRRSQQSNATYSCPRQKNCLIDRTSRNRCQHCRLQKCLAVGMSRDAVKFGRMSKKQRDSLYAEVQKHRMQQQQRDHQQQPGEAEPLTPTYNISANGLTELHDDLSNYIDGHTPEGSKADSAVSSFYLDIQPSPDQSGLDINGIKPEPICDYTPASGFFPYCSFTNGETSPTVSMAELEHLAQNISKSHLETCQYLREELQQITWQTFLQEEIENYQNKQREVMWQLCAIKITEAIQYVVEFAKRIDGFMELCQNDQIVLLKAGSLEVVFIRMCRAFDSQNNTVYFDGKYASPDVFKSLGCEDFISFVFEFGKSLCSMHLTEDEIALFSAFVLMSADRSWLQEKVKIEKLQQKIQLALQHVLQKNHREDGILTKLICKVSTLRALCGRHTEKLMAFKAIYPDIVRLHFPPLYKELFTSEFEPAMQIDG
#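 Test system: CHO-K1 cells with Gal4-hRORA LBD fusion and pG5-luc reporter | Timing: 20 h compound treatment, 37 °C | Detection: Luminescence from basal luciferase reporter expression | Read-out basis: % inhibition of basal luciferase versus +RORA/-RORA DMSO controls | Repeats: One measurement per compound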
# Hits are given with their value; 0 = inactive. The full list was thinned out, with hits kept by preference.
SMILES,RORA inh
CC1CN(c2ncnc3c2cnn3-c2ccc(Cl)cc2)CC(C)O1 (stereo not drawn),0
Cn1c(SCc2ccc(C#N)cc2Cl)nc2ccccc21,0
O=C(CCCc1c[nH]c2ccccc12)N1CCN(c2ccc(N3CCOCC3)nn2)CC1,0
Cc1ccc(C(=O)/C=C/Nc2ccccn2)cc1,90
Cc1cccc(-n2ncc3c(NCCCO)ncnc32)c1,0
CCOC(=O)c1cnn(-c2ccccn2)c1N,0
O=C(/C=C\Nc1ccccn1)c1ccc(Cl)cc1,64
CCOc1ccc(OCC(=O)Nc2ccc(S(=O)(=O)Nc3cc(C)nc(C)n3)cc2)cc1,0
O=C(NS(=O)(=O)c1ccccc1Cl)c1ccc[nH]1,0
Nc1c(C(=O)c2ccccc2)oc2ccc(Br)cc12,0
CCOC(=O)CC(=O)CSc1ccc2nnc(-c3ccccc3)n2n1,0
O=c1sc(Nc2ccccc2)nc2ccsc12,0
Cc1ccc(S(=O)(=O)NCC(=O)N(CC(=O)NCc2ccccc2)CC2CCCO2)cc1 (stereo not drawn),0
Cc1noc(C)c1S(=O)(=O)Nc1ccc(C(=O)N2CCN(c3ccc(Cl)cc3)CC2)cc1,60
CC1=C(C(=O)OCc2ccc3c(c2)OCO3)C(c2ccccc2)NC(=O)N1 (stereo not drawn),0
Cc1c(C(=O)NCc2ccccn2)sc2nc(-c3ccc(F)cc3)cn12,0
O=C(Nc1ccc(Cl)cn1)c1cccc(F)c1,0
FC(F)(F)c1ccc(N2CCN(c3ncnc4c3nnn4Cc3ccccc3)CC2)nc1,0
CCS(=O)(=O)NCc1ccc2[nH]c3c(c2c1)CCCC3,0
CCOC(=O)CCc1c(C)c2ccc(OCc3nn[nH]n3)cc2oc1=O,0
CCOC(=O)N1CCC(NC(=O)C(Cc2ccccc2)NC(=O)C2CCCCC2)CC1 (stereo not drawn),0
Nc1nc(-c2ccc3c(c2)OCCO3)cs1,0
Cc1ccc2nc(NC3=NCN(CCN4CCOCC4)CN3)nc(C)c2c1,0
N#C/C(=C/c1ccc(N2CCCCCC2)o1)c1ccc(F)cc1,62
Cc1cc(C2C(=O)CC(=O)CC2c2ccccc2)on1 (stereo not drawn),0
SMILES,RORA inh
Cc1nc2ncnn2c(C)c1CCC(=O)Nc1ccc(S(=O)(=O)N2CCCCCC2)cc1,0
O=C(CCc1ccccc1)n1nc(-c2ccccc2)nc1NCc1ccco1,0
CN(C)c1ccc(-c2nn3c(-c4ccccc4Cl)nnc3s2)cc1,0
O=c1oc2ccccc2n1CSc1nc2ccccc2s1,0
CCn1c(Cn2nnc(-c3ccccc3)n2)nnc1SCC(=O)Nc1ccc(C(C)=O)cc1,0
Cc1ccnc(NC(=O)c2c(O)c3ccccc3n(C)c2=O)c1,0
Cc1cccc(-c2nnc(SCC#N)n2Cc2ccccc2)c1,0
CCCCOC(=O)Nc1ccc(N2CCCCC2)cc1,0
COC(=O)c1ccc(-c2nc(-c3cccs3)no2)cc1,52
C=CCSc1nncn1/N=C/c1ccc(OC)cc1,0
O=c1cc(-c2c(F)c(F)c(F)c(F)c2F)oc2c(F)c(F)c(F)c(F)c12,84
COc1cccc(NC(=O)C2CCN(c3ncccn3)CC2)c1,0
Cc1cc(C(=O)Nc2ccccn2)no1,0
COc1ccc(-c2cc3nc4n(c(=O)c3s2)CCC4)cc1,71
CSCCC(NC(=O)c1ccco1)C(=O)O (stereo not drawn),0
CCOC(=O)c1c(C)nc(-c2ccccc2)nc1N,0
Cc1ccnc(NC(=O)CCCOc2cc(=O)n(C)c3ccccc23)c1,57
c1ccn2cc(CSc3nnc4ccccn34)nc2c1,0
Cc1ccccc1Cc1c(C)nc2ncnn2c1C,0
Cc1cc(NC(=O)c2ccc(Cl)cc2)no1,0
CCC(=O)Nc1ccc(NC(=O)c2ccccn2)cn1,0
COc1ccc(-n2c(SCC#N)nnc2-c2ccc(NS(=O)(=O)c3ccc(C)cc3)cc2)cc1,0
CC1(C)CC2CC(C)(CN2C(=O)CN2C(=O)c3ccccc3C2=O)C1 (stereo not drawn),0
CCCCN(C)C(=O)C1CCC(=O)N(c2cc(OC)c(OC)c(OC)c2)C1c1ccc(OC)cc1 (stereo not drawn),0
COc1ccc(C2CC(c3c(O)cc(C)oc3=O)=NCCS2)c(OC)c1 (stereo not drawn),0
SMILES,RORA inh
CCOc1ccccc1OCC(=O)Nc1ccc(S(=O)(=O)N(C)C)cc1,0
O=C(CSc1nnc(Cn2c(=O)sc3ccccc32)n1-c1ccccc1)N1CCOCC1,0
O=C(NCc1cccc(Cl)c1)c1ccc2c(c1)OCO2,0
CSc1ccc(/C=N/n2nnnc2N)cc1,0
CCCCOc1ccc(S(=O)(=O)N2CCCCCC2)cc1,0
COc1cc(S(=O)(=O)N(Cc2ccc(C)cc2)C2CCCCC2)ccc1-n1cnnn1,0
COc1ccccc1-c1cc(C(F)(F)F)nc(S(=O)(=O)CCCC(=O)Nc2cc(C)on2)n1,70
CCOC(=O)C1=Nc2ccccc2C1=[N+]=[N-],76
CCC1Oc2nc(SC)nnc2-c2ccccc2N1C(=O)c1ccccc1 (stereo not drawn),0
COc1ccc(-n2c(C)nc3c(cnn3-c3ccc(C)c(C)c3)c2=O)cc1,0
Cc1ccc(-c2nnc(SCC(=O)N3CCCC3)o2)cc1C,0
COC(=O)c1[nH]c(C)c(/C(O)=C2\C(=O)C(=O)N(CCN(C)C)C2c2cccc(OC)c2OC)c1C (stereo not drawn),0
COc1ccccc1-c1nn2c(C(F)(F)F)nnc2s1,0
Cc1cc(C)n(CCc2nc(-c3cc4ccccc4o3)cs2)n1,0
COc1ccc(CNC(=O)c2cc3c(C)nc4ccccc4c3o2)c(OC)c1,55
Cc1nc2nc(-c3cccs3)cn2nc1C,0
Cc1ccc(-c2nnn(Cc3nc(N)nc(N4CCOCC4)n3)n2)cc1,0
COC(=O)CNc1c(-c2ccccn2)nc2ccc(Br)cn12,0
CC(=O)NCCn1c(SCC(=O)c2ccccc2)nc2ccccc2c1=O,0
CC1Cc2ccccc2N1C(=O)Cn1nc(C(=O)O)c2ccccc2c1=O (stereo not drawn),0
COCCn1c(SCC(=O)Nc2cccc(C)c2)nnc1C(C)C,0
CCSc1nc2c(c(=O)n1Cc1ccccc1)SC(C)C2 (stereo not drawn),0
COc1ccc(NC(=O)c2cc(-c3ccc(C)o3)nc3ccccc23)cc1OC,0
Cn1cnc2cc(NC(=O)c3ccc(Cl)cc3)ccc21,0
CCOC(=O)CS(=O)(=O)c1nc(-c2ccccc2)cc(C(F)(F)F)n1,60
SMILES,RORA inh
CS(=O)(=O)N1CCC(C(=O)NCCN2CCN(Cc3ccccc3)CC2)CC1,0
CCOc1ccc(N2C(=O)NC(Cc3c[nH]c4ccccc34)C2=O)cc1 (stereo not drawn),0
Cc1ccc(-c2nsc3c(N4CCC(C(N)=O)CC4)ncnc23)cc1,57
Cc1ccc(-c2csc(N3CCC(NS(=O)(=O)c4ccc5c(c4)OCCO5)CC3)n2)cc1,70
O=C(Nc1ccc2nc3n(c(=O)c2c1)CCCCC3)c1ccccn1,0
COc1ccccc1-c1nnc2sc(-c3ccc(N(C)C)cc3)nn12,57
COC(=O)C(NC(=O)c1ccccc1)=C(C)C,0
COCCn1c(C)cc(C(=O)CSc2nnc(C)s2)c1C,68
CCCOc1cccc(C2/C(=C(/O)c3ccc(OC)cc3)C(=O)C(=O)N2CCN(C)C)c1 (stereo not drawn),0
CCOC(=O)c1sc(NC(=O)c2ccc(Cl)s2)cc1C,0
Cc1cccc(-n2ncc3c(N4CCOCC4)ncnc32)c1,67
CCc1ccc(NC(=O)CSc2nnc(Cc3cccn3C)n2-c2ccc(F)cc2)cc1,0
CCc1ccccc1NC(=O)CN(C)Cc1nc(N)nc(Nc2ccccc2C)n1,0
